For four compounds, Activity and inhibition results are on record in ChEMBL document CHEMBL3808313, “Comparing the efficacy of photodynamic and sonodynamic therapy in non-melanoma and melanoma skin cancer” (Bioorg Med Chem, 2016).

Data set [1] can be described thus: Induction of ROS generation in EtOH/H2O solution assessed as reduction in DPBF absorbance at 0.5 uM preincubated with compound followed by white light irradiation for 30 mins by UV-visible spectrometric analysis relative to control. The arrangement: scale not given: the % may be the effect or the level left. Particulars: 0.5 h. Format: physicochemical.
Data set [2] in a line: Induction of ROS generation in EtOH/H2O solution assessed as reduction in DPBF absorbance at 0.5 uM preincubated with compound followed by ultrasound irradiation for 30 mins by UV-visible spectrometric analysis relative to control. It counts as physicochemical. Also on record: scale not given: the % may be the effect or the level left. Particulars: 0.5 h.
In data set [3] the test system is Mus musculus. In words: Toxicity in nude mouse xenografted ectopically with mouse B16-F10-Luc2 cells assessed as reduction in body weight at 100 uM pretreated with compound followed by ultrasound irradiation measured up to 6 days post dosing relative to control. The note with it: in vivo. It counts as organism-based.
Data set [4] relates to RIF-1. The data set can be described thus: Cytotoxicity against mouse RIF1 cells assessed as reduction in cell viability at 0.5 uM preincubated for 3 hrs followed by ultrsound irradiation through 3.4 to 6.8 mm guinea pig skin barrier by MTT assay. It counts as functional, cell-based. (Formazan colour is commonly taken as a measure of viable cells.)
The nature of data set [5]: Cytotoxicity against mouse B16-F10-luc2 cells assessed as reduction in cell viability at 0.5 uM preincubated for 3 hrs followed by 90 J/cm'-2 ultrasound irradiation for 60 sec measured after 24 hrs by MTT assay relative to control. It counts as functional. The note with it: B16-F10-luc2, light or radiation study.
The nature of data set [6]: Antitumor activity against mouse B16-F10-luc2 cells ectopically xenografted in nude mouse assessed as tumor growth at 100 uM pretreated with compound followed by ultrasound irradiation measured up to 6 days post dosing relative to control. Format: functional.
The nature of data set [7]: Antitumor activity against mouse B16-F10-luc2 cells ectopically xenografted in nude mouse assessed as tumor growth at 100 uM pretreated with compound followed by white light irradiation measured on day 4 post dosing relative to control. Format: functional.
A short description of data set [8]: Cytotoxicity against mouse RIF1 cells assessed as reduction in cell viability at 0.5 uM preincubated for 3 hrs followed by 90 J/cm'-2 ultrasound irradiation for 60 sec measured after 24 hrs by MTT assay relative to control. Format: functional. Particulars: RIF-1, light or radiation study.
Data set [9] is described as follows: Cytotoxicity against mouse B16-F10-luc2 cells assessed as reduction in cell viability at 0.5 uM preincubated for 3 hrs followed by 22.8 J/cm'-2 white light irradiation for 60 sec measured after 24 hrs by MTT assay relative to control. It counts as functional. The note with it: B16-F10-luc2, light or radiation study.
Data set [10] is described as follows: Cytotoxicity against mouse RIF1 cells assessed as reduction in cell viability at 0.5 uM preincubated for 3 hrs followed by 45 J/cm'-2 ultrasound irradiation for 30 sec measured after 24 hrs by MTT assay relative to control. Particulars: RIF-1, light or radiation study. It counts as functional.
Data set [11] concerns HeLa. The data set can be described thus: Cytotoxicity against human HeLa cells assessed as reduction in cell viability at 0.5 uM preincubated for 3 hrs followed by 90 J/cm'-2 ultrasound irradiation for 60 sec measured after 24 hrs by MTT assay relative to control. Particulars: light or radiation study. Format: functional.
The subject of data set [12] is Mus musculus. The data set can be described thus: Toxicity in nude mouse xenografted ectopically with mouse B16-F10-Luc2 cells assessed as reduction in body weight at 100 uM pretreated with compound followed by white light irradiation measured up to 6 days post dosing relative to control. Format: organism-based. Particulars: in vivo.
A short description of data set [13]: Antitumor activity against mouse B16-F10-luc2 cells ectopically xenografted in nude mouse assessed as tumor growth at 100 uM pretreated with compound followed by ultrasound irradiation measured on day 4 post dosing relative to control. Format: functional.
Data set [14] in a line: Cytotoxicity against mouse B16-F10-luc2 cells assessed as reduction in cell viability at 0.5 uM preincubated for 3 hrs followed by 45 J/cm'-2 ultrasound irradiation for 30 sec measured after 24 hrs by MTT assay relative to control. Particulars: B16-F10-luc2, light or radiation study. It counts as functional.
For data set [15], the system named is HeLa. The data set can be described thus: Cytotoxicity against human HeLa cells assessed as reduction in cell viability at 0.5 uM preincubated for 3 hrs followed by 11.4 J/cm'-2 white light irradiation for 30 sec measured after 24 hrs by MTT assay relative to control. It counts as functional. Particulars: light or radiation study.
The subject of data set [16] is HeLa. In words: Cytotoxicity against human HeLa cells assessed as reduction in cell viability at 0.5 uM preincubated for 3 hrs followed by 22.8 J/cm'-2 white light irradiation for 60 sec measured after 24 hrs by MTT assay relative to control. Format: functional. The note with it: light or radiation study.
Data set [17] is described as follows: Cytotoxicity against mouse RIF1 cells assessed as reduction in cell viability at 0.5 uM preincubated for 3 hrs followed by 22.8 J/cm'-2 white light irradiation for 60 sec measured after 24 hrs by MTT assay relative to control. It counts as functional. Particulars: RIF-1, light or radiation study.
The test system of data set [18] is RIF-1. In words: Cytotoxicity against mouse RIF1 cells assessed as reduction in cell viability at 0.5 uM preincubated for 3 hrs followed by white light irradiation through 3.4 to 6.8 mm guinea pig skin barrier by MTT assay. It counts as functional, cell-based.
Data set [19] in a line: Cytotoxicity against mouse B16-F10-luc2 cells assessed as reduction in cell viability at 0.5 uM preincubated for 3 hrs followed by 11.4 J/cm'-2 white light irradiation for 30 sec measured after 24 hrs by MTT assay relative to control. It counts as functional. Particulars: B16-F10-luc2, light or radiation study.
The test system of data set [20] is HeLa. The data set can be described thus: Cytotoxicity against human HeLa cells assessed as reduction in cell viability at 0.5 uM preincubated for 3 hrs followed by 45 J/cm'-2 ultrasound irradiation for 30 sec measured after 24 hrs by MTT assay relative to control. It counts as functional. Particulars: light or radiation study.
Data set [21] in a line: Cytotoxicity against mouse RIF1 cells assessed as reduction in cell viability at 0.5 uM preincubated for 3 hrs followed by 11.4 J/cm'-2 white light irradiation for 30 sec measured after 24 hrs by MTT assay relative to control. It counts as functional. Particulars: RIF-1, light or radiation study.
Data set [22] deals with A-431. In words: Cytotoxicity against human A431 cells assessed as reduction in cell viability at 1 uM preincubated for 4 hrs followed by 90 J/cm'-2 ultrasound irradiation measured after 24 hrs by MTT assay. It counts as functional, cell-based. The essentials: (§1)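 A431 squamous carcinoma cells were seeded and incubated with ALA (1 or 2 μM) for 4 h. They were then exposed to either red light (630 nm ± 15 nm) or ultrasound. Viability was read by MTT assay 24 h after treatment.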

Data set [23] concerns A-431. The data set can be described thus: Cytotoxicity against human A431 cells assessed as reduction in cell viability at 1 uM preincubated for 4 hrs followed by 5 J/cm'-2 red light irradiation measured after 24 hrs by MTT assay. It counts as functional, cell-based. The essentials:
as §1

Data set [24] concerns A-431. In words: Cytotoxicity against human A431 cells assessed as reduction in cell viability at 2 uM preincubated for 4 hrs followed by 90 J/cm'-2 ultrasound irradiation measured after 24 hrs by MTT assay relative to control. Format: functional. The note with it: A-431, light or radiation study. The procedure, abridged: as §1
Data set [25] relates to A-431. The data set can be described thus: Cytotoxicity against human A431 cells assessed as reduction in cell viability at 2 uM preincubated for 4 hrs followed by 5 J/cm'-2 red light irradiation measured after 24 hrs by MTT assay relative to control. Format: functional. The note with it: A-431, light or radiation study. The procedure, abridged:
as §1

Data set [26] concerns Mus musculus. The data set can be described thus: Toxicity in topically dosed SCID mouse xenografted ectopically with human A431 cells assessed as reduction in body weight pretreated for 4 hrs via Metvix cream followed by 40 J/cm'-2 red light irradiation measured on day 7 post dosing. It counts as organism-based, A-431. Particulars: in vivo, topical_or_ocular. For orientation: In xenograft studies the graft and the host belong to different species.

The subject of data set [27] is Mus musculus. The data set can be described thus: Toxicity in topically dosed SCID mouse xenografted ectopically with human A431 cells assessed as reduction in body weight pretreated for 4 hrs via Metvix cream followed by 220 J/cm'-2 ultrasound irradiation measured on day 7 post dosing. Format: organism-based, A-431. Particulars: in vivo, topical_or_ocular.
The subject of data set [28] is A-431. In words: Antitumor activity against human A431 cells ectopically xenografted in topically dosed SCID mouse assessed as tumor growth pretreated for 4 hrs via Metvix cream followed by 40 J/cm'-2 red light irradiation measured on day 7 post dosing relative to control. Format: functional.
Data set [29] has as its system A-431. The data set can be described thus: Antitumor activity against human A431 cells ectopically xenografted in topically dosed SCID mouse assessed as tumor growth pretreated for 4 hrs via Metvix cream followed by 220 J/cm'-2 ultrasound irradiation measured on day 7 post dosing relative to control. It counts as functional.
Data set [30] relates to A-431. The data set can be described thus: Antitumor activity against human A431 cells ectopically xenografted in topically dosed SCID mouse assessed as tumor growth treated for 4 hrs via Metvix cream measured on day 7 post dosing relative to control. It counts as functional.

Calls of active or inactive are those of the source. The calls are words filed in the database; no cut-off is given here.

In the case of `C=CC1=C(C)c2cc3[nH]c(cc4nc(cc5[nH]c(cc1n2)c(C)c5CCC(=O)O)C(CCC(=O)O)=C4C)c(C)c3C=C` [PROTOPORPHYRIN], the Activity in data set [1] is 60%; in [2] it was 17%.

Turning to `O=C([O-])c1c(Cl)c(Cl)c(Cl)c(Cl)c1-c1c2cc(I)c(=O)c(I)c-2oc2c(I)c([O-])c(I)cc12.[Na+].[Na+]` [ROSE BENGAL SODIUM], the Activity result in the data set with Mus musculus [3] is reported as “Non-toxic”; in [6] it was 400%; in data set [7], 400%; in the data set with Mus musculus [12], “Non-toxic”; in data set [13], 120%; in data set [1] it was “Active”. Besides, the result in data set [2] was Active. Besides, in the data set on RIF-1 [4], the inhibition result was “Active”. The inhibition at 0.5 µM in data set [5] stood at 40%; in data set [8], 50%; in data set [9], 18%; in data set [10], 50%; with HeLa [11] it was 50%; in [14], 25%. For the same compound, the inhibition at 0.5 µM with HeLa [15] amounted to 50%; in the data set with HeLa [16], 50%; in [17], 50%; in [19], 7%; with HeLa [20], 50%; in data set [21], 50%. Besides, in the data set on RIF-1 [18], the inhibition result is “inactive”.

On to `NCC(=O)CCC(=O)O` [AMINOLEVULINIC ACID], for which the inhibition entry in the data set on A-431 [22] and in the data set on A-431 [23] was “Active” each time. Further, the inhibition at 2 µM in the data set with A-431 [24] amounted to 31%; with A-431 [25], 43%.

On to `COC(=O)CCC(=O)CN` [METHYL AMINOLEVULINATE], for which the Activity entry in the data set with Mus musculus [26] was “Non-toxic”; in the data set with Mus musculus [27], “Non-toxic”; with A-431 [28], 22%; with A-431 [29], 11%; with A-431 [30], 90%.

One may read the inhibition as the share of the control response that was lost under treatment.
